Key:
[1] = Cell cycle arrest in KB/HeLa cells assessed as accumulation at G1 phase at 0.3 nM after 24 hrs by flow cytometric analysis; format: functional, cell-based; conditions: Homo sapiens
How it was run: (§1)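 Subconfluent KB/HeLa cells exposed to a range of compound concentrations for 24 h. Cell cycle phase distribution determined by flow cytometry. Experiments run at least in duplicate (n = 2).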

[2] = Cell cycle arrest in KB/HeLa cells assessed as accumulation at S phase at 31.6 nM after 24 hrs by flow cytometric analysis; format: functional, cell-based; conditions: Homo sapiens; how it was run: as §1
Tubulin [3] = assay: Displacement of [3H]colchicine from biotinylated tubulin by scintillation proximity assay; format: protein-complex assay, Homo sapiens
[4] = Cell cycle arrest in KB/HeLa cells assessed as accumulation at S phase at 1 nM after 24 hrs by flow cytometric analysis; format: functional, cell-based; conditions: Homo sapiens; how it was run: as §1
[5] = Cell cycle arrest in KB/HeLa cells assessed as accumulation at G1 phase at 100 nM after 24 hrs by flow cytometric analysis; format: functional, cell-based; conditions: Homo sapiens; how it was run: as §1
[6] = Cell cycle arrest in KB/HeLa cells assessed as accumulation at G1 phase at 0.1 nM after 24 hrs by flow cytometric analysis; format: functional, cell-based; conditions: Homo sapiens; how it was run: as §1
[7] = Cell cycle arrest in KB/HeLa cells assessed as accumulation at G1 phase at 1 nM after 24 hrs by flow cytometric analysis; format: functional, cell-based; conditions: Homo sapiens; how it was run: as §1
[8] = Cell cycle arrest in KB/HeLa cells assessed as accumulation at S phase at 316 nM after 24 hrs by flow cytometric analysis; format: functional, cell-based; conditions: Homo sapiens; how it was run: as §1
[9] = Antiproliferative activity against rat L12 cells after 48 hrs by XTT assay; format: functional, cell-based
[10] = Cell cycle arrest in KB/HeLa cells assessed as accumulation at G2M phase at 10 nM after 24 hrs by flow cytometric analysis; format: functional, cell-based; conditions: Homo sapiens; how it was run: as §1
[11] = Cell cycle arrest in KB/HeLa cells assessed as accumulation at G1 phase at 3.16 nM after 24 hrs by flow cytometric analysis; format: functional, cell-based; conditions: Homo sapiens; how it was run: as §1
NCI-H460 = assay: Cytotoxicity against human NCI-H460 cells after 48 hrs by XTT assay; format: functional, cell-based; conditions: NCI-H460, 48 h
How it was run: (§2)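 XTT proliferation assay with 48 h incubation with test compound. Each experiment run at least in duplicate (n = 2). IC50 calculated by nonlinear regression of dose-response curves.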

[12] = Cell cycle arrest in KB/HeLa cells assessed as accumulation at G2/M phase after 24 hrs by flow cytometric analysis; format: functional, cell-based; conditions: Homo sapiens; how it was run: as §1
[13] = Cell cycle arrest in KB/HeLa cells assessed as accumulation at G1 phase at 1000 nM after 24 hrs by flow cytometric analysis; format: functional, cell-based; conditions: Homo sapiens; how it was run: as §1
[14] = Cell cycle arrest in KB/HeLa cells assessed as accumulation at G2M phase at 316 nM after 24 hrs by flow cytometric analysis; format: functional, cell-based; conditions: Homo sapiens; how it was run: as §1
[15] = Cell cycle arrest in KB/HeLa cells assessed as accumulation at G2M phase at 1000 nM after 24 hrs by flow cytometric analysis; format: functional, cell-based; conditions: Homo sapiens; how it was run: as §1
P388 [16] = assay: Antiproliferative activity against mouse P388 cells after 48 hrs by XTT assay; format: functional, cell-based; conditions: P388, 48 h; how it was run: as §2
[17] = Cell cycle arrest in KB/HeLa cells assessed as accumulation at G1 phase at 316 nM after 24 hrs by flow cytometric analysis; format: functional, cell-based; conditions: Homo sapiens; how it was run: as §1
[18] = Cell cycle arrest in KB/HeLa cells assessed as accumulation at S phase at 0.3 nM after 24 hrs by flow cytometric analysis; format: functional, cell-based; conditions: Homo sapiens; how it was run: as §1
SK-OV-3 = assay: Cytotoxicity against human SKOV3 cells after 48 hrs by XTT assay; format: functional, cell-based; conditions: SK-OV-3, 48 h; how it was run: as §2
[19] = Cytotoxicity against human KB/HeLa cells after 48 hrs by XTT assay; format: functional, cell-based; how it was run: as §2
[20] = Cell cycle arrest in KB/HeLa cells assessed as accumulation at G2M phase at 0.3 nM after 24 hrs by flow cytometric analysis; format: functional, cell-based; conditions: Homo sapiens; how it was run: as §1
L1210 [21] = assay: Antiproliferative activity against mouse L1210 cells after 48 hrs by XTT assay; format: functional, cell-based; conditions: L1210, 48 h; how it was run: as §2
P388 [22] = assay: Antiproliferative activity against mouse adriamycin-resistant P388 cells after 48 hrs by XTT assay; format: functional, cell-based; conditions: P388, 48 h; how it was run: as §2
SF-268 = assay: Cytotoxicity against human SF268 cells after 48 hrs by XTT assay; format: functional, cell-based; conditions: SF-268, 48 h; how it was run: as §2
[23] = Cell cycle arrest in KB/HeLa cells assessed as accumulation at S phase at 10 nM after 24 hrs by flow cytometric analysis; format: functional, cell-based; conditions: Homo sapiens; how it was run: as §1
[24] = Cell cycle arrest in KB/HeLa cells assessed as accumulation at G1 phase at 10 nM after 24 hrs by flow cytometric analysis; format: functional, cell-based; conditions: Homo sapiens; how it was run: as §1
[25] = Cell cycle arrest in KB/HeLa cells assessed as accumulation at G2M phase at 100 nM after 24 hrs by flow cytometric analysis; format: functional, cell-based; conditions: Homo sapiens; how it was run: as §1
[26] = Cell cycle arrest in KB/HeLa cells assessed as accumulation at G2M phase at 0.1 nM after 24 hrs by flow cytometric analysis; format: functional, cell-based; conditions: Homo sapiens; how it was run: as §1
[27] = Cell cycle arrest in KB/HeLa cells assessed as accumulation at S phase at 0.1 nM after 24 hrs by flow cytometric analysis; format: functional, cell-based; conditions: Homo sapiens; how it was run: as §1
[28] = Cell cycle arrest in KB/HeLa cells assessed as accumulation at G2M phase at 31.6 nM after 24 hrs by flow cytometric analysis; format: functional, cell-based; conditions: Homo sapiens; how it was run: as §1
[29] = Cell cycle arrest in KB/HeLa cells assessed as accumulation at G1 phase at 31.6 nM after 24 hrs by flow cytometric analysis; format: functional, cell-based; conditions: Homo sapiens; how it was run: as §1
L1210 [30] = assay: Antiproliferative activity against mouse vincristine-resistant L1210 cells after 48 hrs by XTT assay; format: functional, cell-based; conditions: L1210, 48 h; how it was run: as §2
[31] = Antiproliferative activity against rat multidrug-resistant L12 cells after 48 hrs by XTT assay; format: functional, cell-based; conditions: L1.2, 48 h; how it was run: as §2
[32] = Cell cycle arrest in KB/HeLa cells assessed as accumulation at S phase at 1000 nM after 24 hrs by flow cytometric analysis; format: functional, cell-based; conditions: Homo sapiens; how it was run: as §1
[33] = Cell cycle arrest in KB/HeLa cells assessed as accumulation at G2M phase at 3.16 nM after 24 hrs by flow cytometric analysis; format: functional, cell-based; conditions: Homo sapiens
K562 = assay: Antiproliferative activity against human K562 cells after 48 hrs; format: functional, cell-based; conditions: K562, 48 h
How it was run: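 Growth of K562 cells measured by counting cells with a hemocytometer after 48 h (2 days) of drug treatment. IC50 is the mean of at least three independent determinations.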

[34] = Cell cycle arrest in KB/HeLa cells assessed as accumulation at S phase at 3.16 nM after 24 hrs by flow cytometric analysis; format: functional, cell-based; conditions: Homo sapiens; how it was run: as §1
RKO [35] = assay: Cytotoxicity against human RKO cells after 48 hrs by XTT assay; format: functional, cell-based; how it was run: as §2
[36] = Cell cycle arrest in KB/HeLa cells assessed as accumulation at S phase at 100 nM after 24 hrs by flow cytometric analysis; format: functional, cell-based; conditions: Homo sapiens; how it was run: as §1
[37] = Cell cycle arrest in KB/HeLa cells assessed as accumulation at G2M phase at 1 nM after 24 hrs by flow cytometric analysis; format: functional, cell-based; conditions: Homo sapiens; how it was run: as §1
Tubulin [38] = biological target: Tubulin (Sus scrofa, UniProt P02554+P02550); assay: Inhibition of porcine brain tubulin polymerization
RKO [39] = assay: Cytotoxicity against human RKO cells with ectopic-inducible expression of p27kip1 after 48 hrs by XTT assay; format: functional, cell-based; how it was run: as §2

For COc1ccc(S(=O)(=O)Oc2c3ccccc3cc3ccccc23)cc1, the Activity [1] was 61.6%, the Activity [2] was 26.8% and the IC50 (Tubulin [3]) was 560 nM. It also gave an Activity [4] of 26.2%, an Activity [5] of 56.4% and an Activity [6] of 61.4%. The Activity [7] was 62.1%, the Activity [8] was 4.8% and the IC50 [9] was 440 nM. The Activity [10] was 12.6%, the Activity [11] was 62.7% and the IC50 (NCI-H460) was 640 nM. It also gave an EC50 [12] of 135 nM, an Activity [13] of 1.1% and an Activity [14] of 94.4%. The Activity [15] was 90.5%, the IC50 (P388 [16]) was 380 nM and the Activity [17] was 0.8%. For the same compound, the Activity [18] was 26%, the IC50 (SK-OV-3) was 250 nM and the IC50 [19] was 370 nM. The Activity [20] was 12.4%, the IC50 (L1210 [21]) was 540 nM and the IC50 (P388 [22]) was 270 nM. It also gave an IC50 (SF-268) of 340 nM, an Activity [23] of 25.5% and an Activity [24] of 61.8%. It also gave an Activity [25] of 12.6%, an Activity [26] of 11.9% and an Activity [27] of 26.7%. It also gave an Activity [28] of 11.4%, an Activity [29] of 61.8% and an IC50 (L1210 [30]) of 460 nM. The IC50 [31] was 360 nM, the Activity [32] was 8.4% and the Activity [33] was 11.4%. It also gave an IC50 (K562) of 90 nM, an Activity [34] of 26% and an IC50 (RKO [35]) of 280 nM. The Activity [36] was 31%, the Activity [37] was 11.7% and the IC50 (Tubulin [38]) was 1200 nM. For the same compound, the IC50 (RKO [39]) was > 9000 nM.

Compound COc1ccc(S(=O)(=O)Oc2c3ccccc3cc3sccc23)cc1 has an Activity [1] of 61.4%, an Activity [2] of 28.6% and an IC50 (Tubulin [3]) of 510 nM. The Activity [4] was 26.7%, the Activity [5] was 51.2% and the Activity [6] was 60.6%. For the same compound, the Activity [7] was 61.9%, the Activity [8] was 7% and the IC50 [9] was 170 nM. The Activity [10] was 11.9%, the Activity [11] was 62.2% and the IC50 (NCI-H460) was 210 nM. For the same compound, the EC50 [12] was 125 nM, the Activity [13] was 1.6% and the Activity [14] was 92.1%. It also gave an Activity [15] of 88.7%, an IC50 (P388 [16]) of 180 nM and an Activity [17] of 0.9%. It also gave an Activity [18] of 26.6%, an IC50 (SK-OV-3) of 210 nM and an IC50 [19] of 180 nM. The Activity [20] was 12%, the IC50 (L1210 [21]) was 190 nM and the IC50 (P388 [22]) was 180 nM. For the same compound, the IC50 (SF-268) was 260 nM, the Activity [23] was 27.4% and the Activity [24] was 60.7%. For the same compound, the Activity [25] was 16.7%, the Activity [26] was 12.3% and the Activity [27] was 27.1%. For the same compound, the Activity [28] was 11.7%, the Activity [29] was 59.8% and the IC50 (L1210 [30]) was 200 nM. It also gave an IC50 [31] of 190 nM, an Activity [32] of 9.7% and an Activity [33] of 11.3%. The IC50 (K562) was 60 nM, the Activity [34] was 26.5% and the IC50 (RKO [35]) was 180 nM. It also gave an Activity [36] of 32.1%, an Activity [37] of 11.4% and an IC50 (Tubulin [38]) of 910 nM. The IC50 (RKO [39]) was > 9000 nM.

With COC(=O)Nc1nc2cc(C(=O)c3cccs3)ccc2[nH]1 [NOCODAZOLE] the Activity [2] was 25.7%, the Activity [4] was 23.6% and the Activity [5] was 22.3%. For the same compound, the Activity [7] was 65.2%, the Activity [8] was 6% and the IC50 [9] was 300 nM. The Activity [10] was 10%, the Activity [11] was 64.6% and the EC50 [12] was 91 nM. The Activity [14] was 93.2%, the IC50 (P388 [16]) was 70 nM and the Activity [17] was 0.9%. The IC50 [19] was 140 nM, the IC50 (P388 [22]) was 50 nM and the Activity [23] was 25.7%. It also gave an Activity [24] of 64.2%, an Activity [25] of 51.4% and an Activity [28] of 9.9%. For the same compound, the Activity [29] was 64.4%, the IC50 [31] was 50 nM and the Activity [33] was 10.6%. The Activity [34] was 24.8%, the Activity [36] was 26.1% and the Activity [37] was 11.1%. For the same compound, the IC50 (RKO [39]) was > 14000 nM.

From ChEMBL document CHEMBL1138290 (J Med Chem, 2007)
